Test results: ChEMBL document CHEMBL1129795, “2-Azetidinone cholesterol absorption inhibitors: structure-activity relationships on the heterocyclic nucleus” (1996)

Columns and labels:
[1] = target: T1, Sterol O-acyltransferase 1 (Rattus norvegicus) (UniProt O70536); assay: In vitro for inhibitory activity against Acyl coenzyme A:cholesterol acyltransferase 1 from rat liver microsomes at 50 uM
T1 sequence (whole entry): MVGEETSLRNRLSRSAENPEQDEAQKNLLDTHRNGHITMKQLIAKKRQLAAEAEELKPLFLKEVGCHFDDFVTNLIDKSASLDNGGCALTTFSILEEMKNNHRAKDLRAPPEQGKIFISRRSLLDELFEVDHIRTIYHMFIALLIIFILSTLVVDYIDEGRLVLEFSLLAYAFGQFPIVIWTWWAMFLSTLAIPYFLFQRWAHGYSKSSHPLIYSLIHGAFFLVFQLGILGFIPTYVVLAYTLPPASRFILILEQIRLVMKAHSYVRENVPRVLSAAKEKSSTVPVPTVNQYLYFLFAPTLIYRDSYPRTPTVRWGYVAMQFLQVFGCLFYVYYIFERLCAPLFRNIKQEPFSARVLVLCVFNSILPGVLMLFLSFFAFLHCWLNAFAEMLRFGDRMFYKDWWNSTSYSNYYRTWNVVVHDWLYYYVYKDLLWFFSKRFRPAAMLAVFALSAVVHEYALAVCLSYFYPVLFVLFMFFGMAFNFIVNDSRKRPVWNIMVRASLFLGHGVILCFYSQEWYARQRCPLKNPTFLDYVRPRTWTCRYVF
Procedure, shortened: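 Rat liver microsomes were used to measure ACAT activity as the formation of cholesteryl [3H]oleate from cholesterol and [3H]oleoyl CoA. Results are given as percent inhibition at a single concentration.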

Cricetinae gen. sp. [2] = assay: In vivo for cholesterol absorption inhibitory activity using 7-day cholesterol-fed hamster model (expressed as percent change in cholesteryl esters at 50 mg/kg/day); assay type: functional, Cricetulus griseus
Procedure, shortened: (§1)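 Hamsters were fed a high-cholesterol diet for 7 days and gavaged once daily with compound in 0.2 mL corn oil. On the last day, animals were sacrificed and hepatic and serum lipids were determined. Results are given as percent change in hepatic cholesteryl ester or serum cholesterol concentration versus diet-fed controls gavaged with corn oil without drug.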

Cricetinae gen. sp. [3] = assay: In vivo cholesterol absorption inhibitory activity using 7-day cholesterol-fed hamster model (expressed as percent change in serum cholesterol at 50 mg/kg/day); assay type: functional, Cricetulus griseus; procedure, shortened: as §1
Cricetinae gen. sp. [4] = assay: Compound was tested in vivo for Cholesterol absorption inhibitory activity by using 7-day cholesterol-fed hamster model.(change in serum cholesterol( tested at 50 mg/kg/day).; assay type: functional; procedure, shortened: as §1
Cricetinae gen. sp. [5] = assay: Compound was tested in vivo for Cholesterol absorption inhibitory activity by using 7-day cholesterol-fed hamster model.(change in % change in cholesteryl esters(tested at 50 mg/kg/day).; assay type: functional, Cricetulus griseus; procedure, shortened: as §1

Compound | inhibition [1] [%] | Change (Cricetinae gen. sp. [2]) [%] | Change (Cricetinae gen. sp. [3]) [%] | Change (Cricetinae gen. sp. [4]) [%] | Change (Cricetinae gen. sp. [5]) [%]
COc1ccc(N2C(=O)[C@H](CCCc3ccccc3)[C@H]2c2ccc([N+](=O)[O-])cc2)cc1 | 21 | 0 | -11 |  | 
CCC(=O)Oc1ccc(N2C(=O)[C@H](CCCc3ccccc3)[C@H]2c2ccc(OC)cc2)cc1 |  |  |  | -22 | -54
COc1ccc(N2C(=O)[C@H](CCCc3ccccc3)[C@H]2c2ccc(CO)cc2)cc1 | -6 | -46 | -21 |  | 
COc1ccc(N2C(=O)[C@H](CCCc3ccccc3)[C@H]2c2ccc(N)cc2)cc1 | 63 | 0 | 0 |  | 
COc1ccc(N2C(=O)[C@H](CCCc3ccccc3)[C@H]2c2ccccc2)cc1 | 22 | -15 | -6 |  | 
COc1ccc(N2C(=O)[C@H](CCCc3ccccc3)[C@H]2c2ccc(OC(C)C)cc2)cc1 | 59 | -94 | -38 |  | 
COc1ccc(N2C(=O)[C@H](CCCc3ccccc3)[C@H]2c2ccc(O)cc2)cc1 | 8 | -48 | -16 |  | 
CCOc1ccc([C@@H]2[C@@H](CCCc3ccccc3)C(=O)N2c2ccc(OC)cc2)cc1 | 68 | -98 | -52 |  | 
COc1ccc(N2C(=O)[C@H](CCCc3ccccc3)[C@H]2c2ccc(OC)c(OC)c2)cc1 | 53 | -33 | -11 |  | 
CCCCCCCCCC[C@H]1C(=O)N(c2ccc(OC)cc2)[C@@H]1c1ccc(OC)cc1 |  |  |  | 0 | -18
COc1ccc(N2C(=O)[C@H](CCCc3ccccc3)[C@H]2c2ccc(SC)cc2)cc1 |  | 0 | 0 |  | 
COc1ccc([C@@H]2[C@@H](CCCc3ccccc3)C(=O)N2c2cccc(OC)c2)cc1 |  | -91 | -38 |  | 
COc1ccc(N2C(=O)[C@H](CCCc3ccccc3)[C@H]2c2cccc(OC)c2)cc1 | 21 | -24 | -17 |  | 
COc1ccc(N2C(=O)C(CCCc3ccccc3)C2(c2ccc(OC)cc2)c2ccc(OC)cc2)cc1 (stereo not drawn) |  | 0 | -9 |  | 
COc1ccc([C@@H]2[C@@H](CCCc3ccccc3)C(=O)N2C23C[C@H]4C[C@@H](C2)C[C@@H](C3)C4)cc1 |  | 0 | 0 |  | 
COc1ccc(N2C(=O)[C@H](CCCc3ccccc3)[C@H]2c2ccc(O)c(O)c2)cc1 |  |  |  | 0 | 
COc1ccc([C@@H]2[C@H](CCCCCc3ccccc3)C(=O)N2c2ccc(OC)cc2)cc1 |  | -70 | -24 |  | 
CCOc1ccc([C@@H]2[C@H](CCCc3ccccc3)C(=O)N2c2ccc(OC)cc2)cc1 | 79 | -93 | -48 |  | 
CCCCCCCCCC[C@@H]1C(=O)N(c2ccc(OC)cc2)[C@@H]1c1ccc(OC)cc1 |  |  |  | 0 | -15
COc1ccc([C@@H]2[C@@H](CCCc3ccccc3)C(=O)N2c2cccc(N)c2)cc1 |  | -54 | -25 |  | 
CC[C@]1(CCCc2ccccc2)C(=O)N(c2ccc(OC)cc2)[C@@H]1c1ccc(OC)cc1 |  | 0 | 0 |  | 
COc1ccc([C@@H]2[C@@H](CCCc3ccccc3)C(=O)N2c2ccc(C)cc2)cc1 |  | -90 | -38 |  | 
O=C1[C@H](CCCc2ccccc2)[C@@H](c2ccc(O)cc2)N1c1ccc(O)cc1 |  | -90 | -35 |  | 
CC[C@H]1C(=O)N(c2ccc(OC)cc2)[C@@H]1c1ccc(OC)cc1 |  | 0 | 0 |  | 
COc1ccc([C@@H]2[C@@H](CCCc3ccccc3)C(=O)N2c2c(OC)cc(OC)cc2OC)cc1 |  | 0 | 0 |  | 
COc1ccc(N2C(=O)[C@@H](CCCc3ccccc3)[C@H]2c2ccc(O)cc2)cc1 | 20 | -75 | -31 |  | 
COc1ccc([C@@H]2[C@@H](CCCc3ccccc3)C(=O)N2c2ccc(Oc3ccccc3)cc2)cc1 |  | -49 | -28 |  | 

Compound | inhibition [1] [%] | Change (Cricetinae gen. sp. [2]) [%] | Change (Cricetinae gen. sp. [3]) [%] | Change (Cricetinae gen. sp. [4]) [%] | Change (Cricetinae gen. sp. [5]) [%]
C=CCOc1ccc(N2C(=O)[C@H](CCCc3ccccc3)[C@H]2c2ccc(OC)cc2)cc1 |  | -90 | -44 |  | 
CCCOc1ccc([C@@H]2[C@@H](CCCc3ccccc3)C(=O)N2c2ccc(OC)cc2)cc1 |  | -95 | -40 |  | 
COc1ccc([C@H]2N(c3ccc(OC)cc3)C(=O)C2(c2ccccc2)c2ccccc2)cc1 |  | 0 | 0 |  | 
COc1ccc(N2C(=O)[C@@H](CCCc3ccccc3)[C@H]2c2ccc3c(c2)OCO3)cc1 |  | 0 | 0 |  | 
COc1ccc(N2C(=O)[C@H](CCCc3ccccc3)[C@H]2c2ccc([S+](C)[O-])cc2)cc1 (stereo partly drawn) |  | -32 | -17 |  | 
COc1ccc([C@H]2N(c3ccccc3)C(=O)[C@]2(F)CCCc2ccccc2)cc1 |  | -17 | -10 |  | 
COc1ccc([C@@H]2[C@@H](CCCc3ccccc3)C(=O)N2C(=O)c2ccccc2)cc1 |  | 16 | 0 |  | 
CCN1C(=O)[C@H](CCCc2ccccc2)[C@H]1c1ccc(OC)cc1 |  | -21 | -13 |  | 
COc1ccc([C@@H]2[C@@H](CCCc3ccccc3)C(=O)N2c2ccc(SC)cc2)cc1 |  | -70 | -26 |  | 
COc1ccc(N2C(=O)C(CCCc3ccccc3)C23c2ccc(OC)cc2-c2cc(OC)ccc23)cc1 (stereo not drawn) |  | -22 | -22 |  | 
COc1ccc([C@@H]2[C@H](C)C(=O)N2c2ccc(OC)cc2)cc1 |  | 0 | 0 |  | 
COc1ccc(N2C(=O)[C@H](CCCc3ccccc3)[C@H]2c2ccc3c(c2)OCO3)cc1 |  | -19 | 0 |  | 
COc1ccc([C@@H]2[C@@H](CCCc3ccccc3)C(=O)N2c2ccccc2OC)cc1 |  | -87 | -49 |  | 
COc1ccc(N2C(=O)[C@@H](CCCc3ccccc3)[C@H]2c2cccc(OC)c2)cc1 | 39 | -54 | -19 |  | 
COc1ccc(N2C(=O)[C@H](CCCc3ccccc3)[C@H]2c2ccc(C)cc2)cc1 | 18 | -21 | -20 |  | 
COc1ccc(N2C(=O)[C@@H](CCCc3ccccc3)[C@H]2c2ccccc2)cc1 |  | 0 | 0 |  | 
COc1ccc([C@@H]2[C@@H](CCCc3ccccc3)C(=O)N2c2cc(F)cc(F)c2)cc1 |  | -93 | -52 |  | 
COc1ccc([C@@H]2[C@@H](CCCc3ccccc3)C(=O)N2c2ccc(C(C)=O)cc2)cc1 |  | -90 | -40 |  | 
COc1ccc([C@@H]2[C@H](CCCc3ccccc3)C(=O)N2c2ccc(OC)cc2)cc1 |  | -95 | -45 |  | 
COc1ccc([C@@H]2[C@H](CCCCc3ccccc3)C(=O)N2c2ccc(OC)cc2)cc1 |  | -72 | -28 |  | 
COc1ccc([C@@H]2[C@@H](CCCc3ccccc3)C(=O)N2C)cc1 |  | 0 | 0 |  | 
COc1ccc(N2C(=O)[C@H](CCCc3ccccc3)[C@H]2c2ccc(NC(C)=O)cc2)cc1 |  | -26 | -4 |  | 
COc1ccc(N2C(=O)[C@@H](CCCc3ccccc3)[C@H]2c2ccc(S)cc2)cc1 |  | 0 | -19 |  | 
COc1ccc(N[C@H](c2ccc(OC)cc2)[C@@H](CCCc2ccccc2)C(=O)O)cc1 |  | 0 | -8 |  | 
COc1ccc(N2C(=O)[C@H](CCCc3ccccc3)[C@H]2c2ccc(OC)cc2OC)cc1 |  | -78 | -26 |  | 
COc1ccc([C@H]2N(c3ccc(OC)cc3)C(=O)[C@@]2(Cc2ccccc2)c2ccccc2)cc1 |  | 16 | 16 |  | 
